According to ChEMBL document CHEMBL1142564, “Lanostane triterpenoids and triterpene glycosides from the fruit body of Fomitopsis pinicola and their inhibitory activity against COX-1 and COX-2” (J Nat Prod, 2005):

What was measured:
[1] = Inhibition of sheep placental COX2 by liquid scintillation counter
[2] = biological target: T1, Prostaglandin G/H synthase 1 (Ovis aries) (UniProt P05979); experiment: Inhibition of COX1 from ram seminal vesicles at 10 ug/ml by liquid scintillation counter
T1 sequence (whole entry): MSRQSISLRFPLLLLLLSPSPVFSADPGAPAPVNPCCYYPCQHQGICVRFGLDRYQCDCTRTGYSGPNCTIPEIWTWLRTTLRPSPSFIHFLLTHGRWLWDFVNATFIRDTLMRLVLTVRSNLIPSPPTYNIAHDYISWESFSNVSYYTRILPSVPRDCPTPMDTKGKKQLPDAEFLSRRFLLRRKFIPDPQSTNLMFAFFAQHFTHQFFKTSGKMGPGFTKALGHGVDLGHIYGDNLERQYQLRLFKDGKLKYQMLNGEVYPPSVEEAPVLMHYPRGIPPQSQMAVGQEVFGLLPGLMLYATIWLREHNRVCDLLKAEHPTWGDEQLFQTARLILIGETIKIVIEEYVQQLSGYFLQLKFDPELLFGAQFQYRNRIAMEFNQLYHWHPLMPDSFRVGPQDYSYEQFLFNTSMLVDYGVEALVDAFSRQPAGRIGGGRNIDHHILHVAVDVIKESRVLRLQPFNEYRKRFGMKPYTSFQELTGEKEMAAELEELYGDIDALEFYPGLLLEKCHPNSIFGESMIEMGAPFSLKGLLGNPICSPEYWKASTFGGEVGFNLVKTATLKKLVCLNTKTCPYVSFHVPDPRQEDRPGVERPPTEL

[3] = biological target: Prostaglandin G/H synthase 2 (Ovis aries, UniProt P79208); experiment: Inhibition of sheep placental COX2 by liquid scintillation counter
Summary of the method: (§1)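 Enzymes used were ram seminal vesicle COX-1 and sheep placenta COX-2 (70% pure), 2 units each, in 0.1 M Tris-HCl pH 7.5 with 1 mM hematin and 2 mM phenol. Sample was preincubated 2 min at 37 °C, then 51.4 µM [1-14C]arachidonic acid was added for 2 min at 37 °C. Extraction used hexane-EtOAc (2:1); PGE2 was measured by radioimmunoassay with scintillation counting. IC50 came from duplicate four-point titration.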

[4] = biological target: T2, Prostaglandin G/H synthase 1 (Ovis aries, UniProt P05979); experiment: Inhibition of COX1 from ram seminal vesicles by liquid scintillation counter
T2 sequence (P05979 whole entry): T1 sequence (whole entry)
Summary of the method: as §1

[5] = tested on: Prostaglandin G/H synthase 2 (Ovis aries); experiment: Inhibition of sheep placental COX2 at 10 ug/ml by liquid scintillation counter

Sequence of Prostaglandin G/H synthase 2 (P79208 whole entry, looked up): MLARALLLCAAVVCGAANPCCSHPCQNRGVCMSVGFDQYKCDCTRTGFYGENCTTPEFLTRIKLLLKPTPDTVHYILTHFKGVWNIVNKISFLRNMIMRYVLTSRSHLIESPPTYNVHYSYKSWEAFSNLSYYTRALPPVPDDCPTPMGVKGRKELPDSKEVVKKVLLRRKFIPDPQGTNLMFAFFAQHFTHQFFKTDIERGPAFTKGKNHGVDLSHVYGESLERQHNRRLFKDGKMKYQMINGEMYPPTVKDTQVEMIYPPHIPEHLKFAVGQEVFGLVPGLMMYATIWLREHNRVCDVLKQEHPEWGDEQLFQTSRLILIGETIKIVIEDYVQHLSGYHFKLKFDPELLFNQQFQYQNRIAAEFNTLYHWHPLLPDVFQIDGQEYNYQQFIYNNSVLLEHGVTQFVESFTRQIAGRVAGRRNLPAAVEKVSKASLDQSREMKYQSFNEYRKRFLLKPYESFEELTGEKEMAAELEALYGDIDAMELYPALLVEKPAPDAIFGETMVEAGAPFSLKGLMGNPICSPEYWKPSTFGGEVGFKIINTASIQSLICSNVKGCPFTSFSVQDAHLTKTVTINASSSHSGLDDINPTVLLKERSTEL

SMILES | INH [1] [×10⁻⁵ M] | inhibition [2] [%] | IC50 [3] [µM] | IC50 [4] [µM] | inhibition [5] [%]
C=C(CC[C@@H](C(=O)O[C@@H]1OC[C@@H](O)[C@H](O)[C@H]1O)[C@H]1CC[C@@]2(C)C3=C(CC[C@]12C)[C@@]1(C)CC[C@@H](OC(C)=O)C(C)(C)[C@@H]1CC3)C(C)C | 1.85 | 21.7 |  |  | 
CC(=O)O[C@@H]1CC[C@]2(C)C3=C(CC[C@H]2C1(C)C)[C@]1(C)CC[C@H]([C@@H](C/C=C/C(C)(C)O)C(=O)O[C@@H]2OC[C@@H](O)[C@H](O)[C@H]2O)[C@@]1(C)CC3 [FOMITOSIDE E] |  | 57.2 | 0.15 |  | 
CC(=O)O[C@@H]1CC[C@]2(C)C3=C(CC[C@H]2C1(C)C)[C@]1(C)CC[C@H]([C@@H](CCC=C(C)C)C(=O)O[C@@H]2OC[C@@H](O)[C@H](O)[C@H]2O)[C@@]1(C)CC3 [FOMITOSIDE F] |  | 27.5 | 1.13 |  | 
CC(C)(O)[C@@H](O)CC[C@@H](C(=O)O)[C@H]1CC[C@@]2(C)C3=C(CC[C@]12C)[C@@]1(C)CCC(=O)C(C)(C)[C@@H]1CC3 [FOMITOPINIC ACID A] |  | 18.1 | 1.15 |  | 
CC(C)=CCC[C@@H](C(=O)O[C@@H]1OC[C@@H](O)[C@H](O)[C@H]1O)[C@H]1CC[C@@]2(C)C3=C(CC[C@]12C)[C@@]1(C)CCC(=O)C(C)(C)[C@@H]1CC3 [FOMITOSIDE C] |  |  | 5110 | 1910 | 
C=C(CC[C@@H](C(=O)O[C@@H]1OC[C@@H](O)[C@H](O)[C@H]1O)[C@H]1CC[C@@]2(C)C3=C(CC[C@]12C)[C@@]1(C)CCC(=O)C(C)(C)[C@@H]1CC3)C(C)C [FOMITOSIDE D] |  |  | 2390 | 3330 | 
COC(=O)CC(C)(O)CC(=O)O[C@@H]1CC[C@]2(C)C3=C(CC[C@H]2C1(C)C)[C@]1(C)CC[C@H]([C@@H](CCC=C(C)C)C(=O)O[C@@H]2OC[C@@H](O)[C@H](O)[C@H]2O)[C@@]1(C)CC3 (some centres undefined) [FOMITOSIDE H] |  |  |  | 73.9 | 70.1
